Assay outcomes from PubChem.
This is one part of a sample in which hits are shown more often than they occur.
Hsp70 activator – Hsp70 transcriptional activators, primary screen, cell-based, HeLa, Hsp70 promoter luciferase, luminescence, 10 µM; AID 1203, 2008; HeLa Hsp70 promoter luciferase reporter; scaled: vehicle 0, proteasome-inhibitor control 100%; activation, % at 10 µM; 200,000 compounds, 0.04% hits;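 active means activation above the mean across all tested compounds plus 3 SD, cutoff set per campaign, cut at about 5.5% in these data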;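 further: 100% = MG132 at 30 µM as the positive control and 0% = DMSO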
T cruzi inh – inhibitors of intracellular T. cruzi growth, primary screen, luminescence, NIH3T3 host cells; 300,000 compounds, 1.4% hits; AID 1885, 2009; T. cruzi beta-gal in NIH3T3, 90 h; inhibition, % (concentration not given with the values);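 active means mean inhibition across valid replicates above about 55%, limit read from the data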;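 further: signal also drops with host cell toxicity which is not excluded here; 0% = plate median of DMSO wells and 100% = zero luminescence signal; higher percent means less beta-gal luminescence so fewer parasites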
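Assay system: NIH/3T3 fibroblasts plus reporter T. cruzi. Amount: NIH/3T3 cells, 5,000 per well. Buffer or medium: DMEM, 2% fetal bovine serum. Doses: compound pinned at 50 nL/well, DMSO. Schedule: ≥90 h infection period, 3 h prior cell attachment. Signal: luminescent β-galactosidase signal after 60 min lysis. Read-out: parasite load inhibition, %.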
HSF1 inhib – HSF1 inhibitors in luciferase reporter cells, primary screen, cell-based, NIH3T3, luminescence | NIH3T3-HGL HSE-luciferase, MG132-induced, luminescence 8 h; stronger effect = lower value | activity change, negative = inhibition, % at 7.5 µM (by protocol) | 300,000 compounds, 0.77% hits;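 active means more than half of replicate wells show activity change below -50%, luminescence cut by over half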;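 further: luciferase reports HSF-1 transcriptional activity via heat shock element; 0% = median of DMSO wells and -100% = zero luminescence signal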
L major viab – Leishmania major promastigote growth inhibition, primary screen; 200,000 compounds, 9% hits; Leishmania major promastigotes, resazurin fluorescence viability; inhibition, % at 10 µM; in the data active means inhibition above about 50%;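 further: promastigotes grown with compound for 44 hours at 28 °C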
HSF1 activator – HSF-1 activators, primary screen, NIH3T3-HGL cells, MG132 stress, luminescence, single point | NIH3T3-HGL HSF-1 luciferase reporter, 8 h; 100% = twice DMSO control signal | activation, % at 9 µM | 300,000 compounds, 1.7% hits | AID 504408, 2011;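 active means mean replicate activation of at least 50% with a set share of replicates each reaching 50%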;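 further: 0% = median of the neutral control wells and 100% = twice that signal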
An asterisk follows results filed as active.

c1ccc(-c2nnc(-c3ccccc3)nn2)cc1 was read as T cruzi inh -2 and HSF1 inhib 1.
For CSc1ccc(CN2CCC(Oc3cccc(C(=O)N4CCCC4)c3)CC2)cc1 the results were T cruzi inh 47, HSF1 inhib -2 and HSF1 activator -2.
c1ccc(CN2CCC(Nc3nc(-c4cccnc4)nc4ccccc34)CC2)cc1 was read as Hsp70 activator 0, T cruzi inh 59*, HSF1 inhib 7, L major viab 98* and HSF1 activator 25.
Screening O=C(N=Nc1c(O)[nH]c2ccccc12)c1ccc(CN2CCOCC2)cc1 returned Hsp70 activator 0, T cruzi inh -4, HSF1 inhib -4, L major viab 15 and HSF1 activator 0.
CC(C)(C)n1nnnc1C(c1ccc(Cl)cc1)N(Cc1cccnc1)Cc1ccco1 (configuration not stated) was read as Hsp70 activator 0, T cruzi inh 39, HSF1 inhib inconclusive, L major viab 100* and HSF1 activator -34.
For Cc1cccc2sc(N(CCN(C)C)C(=O)C3CCN(S(=O)(=O)c4cccs4)CC3)nc12 the results were T cruzi inh 57*, HSF1 inhib 5 and HSF1 activator -7.
`O=C(CCCn1cnc([N+](=O)[O-])n1)Nc1cc(Cl)ccc1O` gave Hsp70 activator 0, T cruzi inh 31, HSF1 inhib -2, L major viab 72* and HSF1 activator 3.
NS(=O)(=O)c1ccc(CCNC(=O)c2ccncc2)cc1 was read as T cruzi inh -7, HSF1 inhib -3 and HSF1 activator -1.
For CCN(CC)S(=O)(=O)c1cc([N+](=O)[O-])ccc1NNC(=O)Nc1ccc(Cl)c(Cl)c1 the results were Hsp70 activator 0, T cruzi inh 60*, HSF1 inhib -20, L major viab 100* and HSF1 activator -38.
`O=C1[C@@H]2Cc3c([nH]c4ccccc34)[C@@H](c3ccccc3)N2C(=O)[C@@H]2Cc3c([nH]c4ccccc34)[C@@H](c3ccccc3)N12` gave Hsp70 activator 0 and L major viab 76*.
COc1ccc(CCNc2nc(C)nc3c2nnn3Cc2ccccc2)cc1 was read as T cruzi inh -5, HSF1 inhib 6 and HSF1 activator 11.
Cc1ccc(OCc2cn3cccnc3n2)cc1 was read as Hsp70 activator 0, T cruzi inh -20, HSF1 inhib 10, L major viab -6 and HSF1 activator 28.
For c1ccc2sc(NN=C3CCCCCC3)nc2c1 the results were Hsp70 activator 0, T cruzi inh 43, HSF1 inhib 9, L major viab 63* and HSF1 activator 6.
Cc1occc1C(=O)O/N=C(\N)c1ccc(Cl)cc1 was read as T cruzi inh 10, HSF1 inhib 23 and HSF1 activator 58*.
For O=S(=O)(c1ccc(Cl)s1)N1CCN(C/C=C/c2ccccc2)CC1 the results were Hsp70 activator 0, T cruzi inh 9, HSF1 inhib 9, L major viab 83* and HSF1 activator 16.
COc1cc(CNCCc2ccc(S(N)(=O)=O)cc2)ccc1OCC(=O)NC1CCCCC1 was read as Hsp70 activator 0, T cruzi inh 27, HSF1 inhib -3, L major viab -3 and HSF1 activator 18.
O=C1CCc2cc(NS(=O)(=O)c3ccccc3)cc3c2N1CC3 was read as T cruzi inh 0, HSF1 inhib 0 and HSF1 activator 16.
For COc1cccc(-c2c(C#N)c(N)nc3c2c(C)nn3-c2ccccc2)c1O the results were T cruzi inh 13, HSF1 inhib 52 and HSF1 activator 63*.
`CCC(=O)NC(c1ccccc1Cl)c1c(O)ccc2ccccc12` (configuration not stated) gave Hsp70 activator 0, T cruzi inh 13, HSF1 inhib 13, L major viab 22 and HSF1 activator 9.
O=C(Nc1cccc(-c2nnc(-c3ccco3)o2)c1)C(c1ccccc1)c1ccccc1 was read as Hsp70 activator 0, T cruzi inh 36, HSF1 inhib 6, L major viab 100* and HSF1 activator 10.
C=CCNC(=S)NNC(=O)c1ccncc1 was read as Hsp70 activator 0, T cruzi inh -6, HSF1 inhib -2, L major viab -7 and HSF1 activator 5.
O=C(c1ccc(C(F)(F)F)cc1)N1CCN(c2ccc(N3CCOCC3)nn2)CC1 was read as T cruzi inh -3, HSF1 inhib 1 and HSF1 activator 22.
`COc1ccc(N(C(=O)c2ccco2)C(C(=O)NC2CCCC2)c2ccc(N(C)C)cc2)cc1` (configuration not stated) gave Hsp70 activator 0, T cruzi inh 10, HSF1 inhib 8, L major viab 54* and HSF1 activator 2.
Screening N#C/C(=N\Nc1ccccc1[N+](=O)[O-])C(=N)N1CCCCC1 returned Hsp70 activator 0, T cruzi inh 15, HSF1 inhib 35, L major viab -3 and HSF1 activator 64*.
Screening COc1ccc(NC(=O)CNC(=O)Cc2cccc3ccccc23)c(OC)c1 returned T cruzi inh 26, HSF1 inhib 2 and HSF1 activator 3.
For CC(=O)N1c2c(cc(Br)cc2S(=O)(=O)N2CCN(c3ccccc3F)CC2)CC1C (configuration not stated) the results were T cruzi inh 16, HSF1 inhib -9 and HSF1 activator -8.
For O=C(CN1C2=NCCCN2c2ccccc21)c1cccs1 the results were Hsp70 activator 0, T cruzi inh 15, HSF1 inhib -2, L major viab -10 and HSF1 activator 3.
For COc1ccc(Cl)cc1Nc1nc(-c2cccnc2)cs1 the results were T cruzi inh 56*, HSF1 inhib -4 and HSF1 activator 20.
`COCn1ccnc1C(O)(c1ccc(OC)cc1)c1ccc(OC)cc1` gave Hsp70 activator 0, T cruzi inh -13, HSF1 inhib -6, L major viab -10 and HSF1 activator -6.
Screening COc1ccc(OC)c(/C=C/C(=O)OCC(=O)Nc2cccc(C(C)=O)c2)c1 returned Hsp70 activator 0, T cruzi inh 14, HSF1 inhib 6, L major viab 66* and HSF1 activator 14.
For COc1ccccc1CCNCc1ccc(OC)c(OCc2ccccc2)c1 the results were Hsp70 activator -1, T cruzi inh 2, HSF1 inhib -4, L major viab 100* and HSF1 activator -1.
`O=C(/C(=C(\O)c1ccccc1)c1nc2ccccc2[nH]1)c1ccccc1` gave T cruzi inh 22, HSF1 inhib -2 and HSF1 activator -4.
